CRFR2-BP ag: agonists of CRF-BP/CRF-R2 complex, primary screen, cell-based, HEK293, calcium dye fluorescence, uHTS; calcium dye fluorescence (FLIPR); percent of saturating CRF peptide response; activation, % at 13.2 µM; AID 588473, 2011; CRF-binding protein / CRF receptor 2 complex (human); actives 0.46% (n = 350,000);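 active = activation of at least 50%, plus an integration ratio under a set limit after plate pattern correction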;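 note: plate controls were neutral control wells without compound for no effect and CRF at EC100 for full effect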
KLK7 zymogen act: proKLK7 zymogen activators, primary screen, biochemical, fluorescence intensity | purified proKLK7, EDANS-DABCYL substrate fluorescence; 100% is mature enzyme control, 0% vehicle | activation, % at 7 µM | actives 0.9% (n = 370,000);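 active = activation above the mean of all tested compounds plus 3 SD, computed per campaign excluding outliers beyond control limits, cut at about 13% in these data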
Tn7 DDE FP: inhibitors of Tn7 peptide binding to fibrin DD(E), primary screen, biochemical, fluorescence polarization, human fibrin, Tn7 probe. Fibrinogen beta chain (Homo sapiens), P02675. actives 0.13% (n = 370,000). inhibition, % at 8.3 µM. FP displacement of FITC-Tn7 peptide from fibrin DD(E); 0% = median of compound wells per plate;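 active = inhibition above the mean of compounds falling within the control limits plus 3 SD of them, cut at about 14% in these data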;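 note: 0% = plate median of compound wells and 100% = 10 µM Aha-Tn7 peptide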
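Assay system: human fibrin DD(E) protein / Input: 2 µM fibrin DD(E) / Benchmarks: high control of 10 µM Aha-Tn7 peptide / Measured by: fluorescence polarization of the labelled Tn7 tracer / Medium: Tris buffer with calcium and detergent, pH 7.8 / Timing: 10 min compound pre-incubation, 3 h probe incubation at room temperature / Repeats: one replicate per compound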
Tn6 DDE FP: inhibitors of Tn6 peptide binding to fibrin DD(E), primary screen, biochemical, fluorescence polarization, human fibrin, Tn6 probe | Fibrinogen beta chain (Homo sapiens), P02675 | Fibrin DD(E) TRITC-Tn6 fluorescence polarization displacement | inhibition, % at 8.3 µM | actives 0.21% (n = 370,000) | AID 720509, 2013;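 active = inhibition above a per-campaign cutoff: mean of compounds within control limits plus 3 SD, cut at about 15% in these data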;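 note: 0% = median of all compound wells on the plate and 100% = blocking peptide control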
CRFBP-R2 block: antagonists of CRF-BP/CRF-R2 complex, primary screen, cell-based, HEK293, calcium dye fluorescence, uHTS. AID 588475, 2011. actives 0.59% (n = 350,000). CRF-induced calcium fluorescence. inhibition, % at 11.8 µM;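 active = inhibition of the ligand-induced calcium signal above about 50% at the single tested concentration, limit read from the data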
CendR NRP1 mod: modulators of CendR peptide binding to NRP-1, primary screen, biochemical, fluorescence polarization, uHTS | Neuropilin-1 (Homo sapiens), O14786 | FAM-RPARPAR peptide binding to NRP-1 | inhibition, % at 25 µM | actives 0.85% (n = 360,000);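 active = inhibition or corrected inhibition above about 18%, plus a signal ratio from 0.5 to 1.5, limit read from the data, passing the limit was not always enough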
Target sequence (O14786 whole entry, looked up): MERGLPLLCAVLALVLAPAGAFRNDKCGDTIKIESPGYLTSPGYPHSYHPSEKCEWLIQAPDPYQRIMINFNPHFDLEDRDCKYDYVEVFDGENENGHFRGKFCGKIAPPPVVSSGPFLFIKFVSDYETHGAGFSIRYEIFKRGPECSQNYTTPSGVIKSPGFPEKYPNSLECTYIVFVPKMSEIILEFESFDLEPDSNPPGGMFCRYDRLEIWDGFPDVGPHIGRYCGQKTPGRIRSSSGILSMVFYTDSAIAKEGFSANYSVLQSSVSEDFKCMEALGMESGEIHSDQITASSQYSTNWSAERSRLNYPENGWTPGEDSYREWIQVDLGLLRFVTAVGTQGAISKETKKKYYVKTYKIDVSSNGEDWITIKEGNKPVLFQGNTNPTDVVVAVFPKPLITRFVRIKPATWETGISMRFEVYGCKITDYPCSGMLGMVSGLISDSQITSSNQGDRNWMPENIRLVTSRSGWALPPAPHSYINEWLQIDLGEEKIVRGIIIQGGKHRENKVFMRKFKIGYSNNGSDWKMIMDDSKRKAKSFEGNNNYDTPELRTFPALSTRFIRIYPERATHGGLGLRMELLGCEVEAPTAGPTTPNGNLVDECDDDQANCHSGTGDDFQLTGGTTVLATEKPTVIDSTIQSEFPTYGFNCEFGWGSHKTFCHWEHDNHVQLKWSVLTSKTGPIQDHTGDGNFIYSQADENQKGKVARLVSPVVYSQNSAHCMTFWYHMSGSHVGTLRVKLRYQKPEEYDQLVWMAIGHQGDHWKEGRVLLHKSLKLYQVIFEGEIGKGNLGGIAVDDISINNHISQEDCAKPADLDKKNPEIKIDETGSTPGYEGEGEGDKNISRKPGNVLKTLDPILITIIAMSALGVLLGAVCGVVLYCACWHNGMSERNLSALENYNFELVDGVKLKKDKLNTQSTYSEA
* hit, by the source's call; . = not tested or not shown. A selection: hits, their analogues and other compounds. The true share with any hit is near 2.9%.

SMILES	CRFR2-BP ag	KLK7 zymogen act	Tn7 DDE FP	Tn6 DDE FP	CRFBP-R2 block	CendR NRP1 mod
CC(C)[C@@H](CO)N1Cc2nnn(Cc3ccccc3)c2-c2ccccc2S1(=O)=O	.	0	5	0	.	.
Cc1ccc(NS(=O)(=O)c2ccc(C(=O)N3CC(C)OC(C)C3)cc2)cc1 (stereo not drawn)	83*	0	-3	6	-29	-4
N/C(=N\OC(=O)c1ccc(Cl)cc1Cl)c1ccc(Cl)cc1	2	0	11	1	-15	30*
O=C(CN1CCc2onc(-c3cccc(-n4cc(CO)nn4)c3)c2C1=O)N1CCOCC1	.	0	-6	2	.	.
CCC(=O)Nc1cccc(NC(=S)NC(=O)Cc2ccccc2)c1	-1	0	6	1	-9	2
CC(CCC(=O)Nc1nncs1)C(=O)O (stereo not drawn)	-4	1	-2	-10	2	-4
COC(=O)c1cc2sc(Cl)cc2n1CC(=O)Nc1ccc(OC)c(OC)c1OC	55*	1	-3	6	-51	4
CN1/C(=C\C=C2/SC(=S)N(CC(=O)O)C2=O)C(C)(C)c2ccccc21	263*	0	-70	-19	-185	136
C[C@H]1CN(S(=O)(=O)C(C)(C)C)[C@@H](CCO)/C1=C\CCO	.	0	0	6	.	.
O=C(CCn1nnc(-c2cccs2)n1)NCc1ccco1	.	0	-11	-2	.	.
CCCC(=O)Nc1ccc(-c2nc3cc(C)ccc3o2)cc1	0	-24	7	4	-10	16
COc1cccc(NC(=O)COc2ccccc2C(N)=O)c1	-1	-1	-4	6	-12	32*
COC(=O)[C@H](CC(C)C)N(CCc1cn(Cc2ccccc2)nn1)S(=O)(=O)c1ccccc1Br	.	0	0	-10	.	.
Fc1ccc(N=c2ssnc2Cl)c(F)c1	70*	-1	-7	-2	-10	-8
Fc1cccc(Cn2ccc3ccc(-c4ccc5ccn(Cc6cccc(F)c6)c5c4)cc32)c1	.	-3	0	1	.	.
O=c1cc(Cc2ccc([N+](=O)[O-])cc2)[nH]c(=O)[nH]1	1	0	7	2	57*	17
CCOC(=O)c1c(-c2ccc(OC)c(OC)c2)csc1NC(=O)C1CCCO1 (stereo not drawn)	-6	-1	3	1	60*	3
COc1ccccc1NC(=S)NC(=O)Cc1ccc(Cl)cc1	63*	0	-1	2	-19	5
Nc1ccc2c3c(cccc13)-c1ccccc1-2	197*	-14	11	2	-216	141
O=[N+]([O-])c1cc2c(ccc3occc32)o1	.	-1	-4	-1	.	.
Clc1ccc(-c2nnc3n2N=C(c2ccc(-c4ccccc4)cc2)CS3)c(Cl)c1	.	0	0	0	.	.
O=C(C1CC1)N1N=C(c2ccc(Cl)cc2)CC1(O)C(F)(F)F (stereo not drawn)	-5	0	-2	0	-20	27*
O=C(NCCc1ccccc1)C1CCC(=O)N(Cc2ccc(Cl)cc2)C1 (stereo not drawn)	-1	0	-4	0	-8	-4
C=C1c2ccccc2S(=O)(=O)N(Cc2ccccc2)C1COCc1ccccc1 (stereo not drawn)	1	0	2	0	-4	28*
COc1ccc(N2C(=O)c3ccccc3C2=O)cc1	-2	1	0	1	24	2
SMILES	CRFR2-BP ag	KLK7 zymogen act	Tn7 DDE FP	Tn6 DDE FP	CRFBP-R2 block	CendR NRP1 mod
Nc1nc2ccc(Cl)cc2cc1C(=O)NCCc1ccc(Cl)cc1Cl	.	-1	1	5	.	-4
NC(=O)c1ccc(NC(=O)COC(=O)CC2CC3CCC2C3)cc1 (stereo not drawn)	4	0	-6	-2	-9	-6
COC(=O)c1cccc(NC(=S)N2CCCCC2)c1	0	-1	-9	0	26	10
Oc1cc(CNCc2ccccc2)c(O)cc1CNCc1ccccc1	5	-1	2	-2	-9	28*
COC(=O)c1ccccc1NC(=S)NC(=O)COc1ccccc1Cl	2	0	1	9	-7	-3
O=C(CCCc1ccccc1)Nc1nncs1	-1	0	3	4	64*	-2
O=C(OCCN1CCN(C2CN(Cc3cn(Cc4ccccc4F)nn3)S(=O)(=O)C2)CC1)c1cc2ccccc2o1 (stereo not drawn)	.	0	-6	8	.	.
CCOC(=O)C1=NN(C(=O)Cc2ccccc2)C(O)(c2ccc(Cl)cc2)C1 (stereo not drawn)	-2	1	0	1	-26	8
CCCCN(C(=O)NC(=O)C1=C(N2CCOCC2)/C(=C/c2ccccc2)CC1)S(C)(=O)=O	-2	-291	-3	1	0	9
CCc1ccc(NS(=O)(=O)c2c(C(=O)N3CCCCCC3)c(C)n(C)c2C)cc1	0	-1	-3	5	-6	28*
Cc1ccc(-c2oc3ccccc3c(=O)c2OCC(=O)O)cc1	-2	0	-3	9	24	19*
O=C(CN1CCN(Cc2ccc3c(c2)OCO3)CC1)N1CCc2[nH]c3ccc(F)cc3c2C1	-4	2	7	1	21	34*
COc1ccc(CNC(=O)CCc2nc3cc(S(=O)(=O)N(C)C)ccc3n2C)cc1OC	-1	0	9	-7	64*	-1
O=C(COC(=O)CSc1nnc(-c2ccc(Cl)cc2)o1)Nc1cc(Cl)ccc1Cl	4	0	3	0	40	-6
COC[C@H]1CCCN1c1ccc2c(c1)O[C@H](C)CCN(C1CC1)S2(=O)=O	.	1	3	-8	.	.
COc1ccccc1N1CCN(C(=O)C2CC2)CC1	0	0	11	2	18	2
CCCCN(CC)CCCNC(=O)c1cc2c(=O)n(CC)c3ccccc3c2s1	0	11	-2	-1	-4	-6
O=C(NC1CCCC1)C1CCC(CNS(=O)(=O)c2ccc(F)cc2)CC1 (stereo not drawn)	-2	0	-5	6	89*	0
